Bioassay records (PubChem)
The entries come from a sample that favours hits as a whole.
E-sel inducer = E-selectin induction in HUVECs, primary screen, imaging, HUVEC, immunofluorescence imaging, single point; normalized: neutral wells 0, TNF-alpha wells 100; AID 686992, 2013; 0.37% of 260,000 active; activation, % at 7.58 µM; P16581;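 active = mean E-selectin-positive cell signal at least 10% of the positive control, reached in at least 60% of replicates, without over 20% cell loss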
Target sequence (P16581 whole entry, looked up): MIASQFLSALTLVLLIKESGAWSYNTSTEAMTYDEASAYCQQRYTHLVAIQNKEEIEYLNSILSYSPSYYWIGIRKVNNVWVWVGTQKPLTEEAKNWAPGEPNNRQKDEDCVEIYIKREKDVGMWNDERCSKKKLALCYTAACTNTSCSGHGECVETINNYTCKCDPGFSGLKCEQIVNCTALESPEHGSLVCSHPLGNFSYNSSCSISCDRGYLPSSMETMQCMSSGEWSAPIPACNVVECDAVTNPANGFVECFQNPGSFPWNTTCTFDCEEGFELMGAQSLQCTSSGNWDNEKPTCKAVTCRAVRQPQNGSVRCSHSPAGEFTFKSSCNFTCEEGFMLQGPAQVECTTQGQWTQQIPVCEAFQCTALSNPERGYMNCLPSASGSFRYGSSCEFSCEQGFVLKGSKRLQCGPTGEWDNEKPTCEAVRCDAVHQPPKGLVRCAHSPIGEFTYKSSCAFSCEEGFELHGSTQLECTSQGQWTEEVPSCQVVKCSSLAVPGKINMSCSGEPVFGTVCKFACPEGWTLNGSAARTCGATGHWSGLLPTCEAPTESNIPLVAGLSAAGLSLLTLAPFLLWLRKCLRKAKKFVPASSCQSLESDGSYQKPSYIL
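Read-out basis: % PE-positive cells; Test system: HUVEC primary endothelial cells; Technique: immunofluorescence imaging; Dosing: single-point compound dose.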
Xi reactivation = activators of inactive X chromosome reactivation, primary screen, imaging, XiGFP fibroblasts, GFP high-content imaging, set 2. XiGFP mouse fibroblasts, % GFP-positive cells imaging, 3 d; cells co-treated with 5-aza-dC sensitizer; scaled so ellipticine positive control = 100%. activation, % at 7.58 µM. 0.055% of 360,000 active;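 active = mean normalized replicate activation at least 10% and every replicate at or above 10%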;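 also: 0% = median of on-plate neutral control wells and 100% = ellipticine 6 µM median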
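Material: XiGFP fibroblasts, SV40-immortalized; Buffer or medium: DMEM containing 5-aza-dC; Compound dosing: single point; Times: 3 days compound exposure.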
Numbers without * were called inactive; · = no result given.

SMILES	E-sel inducer	Xi reactivation
CCOC(=O)CCCCCC(=O)Nc1ccc2c(c1)C(=O)N([C@@H](C)CO)C[C@H](C)[C@H](CN(C)S(C)(=O)=O)O2	·	-0.1
C[C@@H]1CN(C)C(=O)Cc2cc(N(C)C)ccc2O[C@H]1CN(C)S(C)(=O)=O	·	0.3
CO[C@H]1CN(C)C(=O)c2ccc(NS(C)(=O)=O)cc2OC[C@H](C)N(Cc2ccccc2)C[C@@H]1C	0.1	-0.1
CC(C)NC(=O)N(C)C[C@@H]1Oc2ccc(NC(=O)Cn3cnnn3)cc2CC(=O)N([C@@H](C)CO)C[C@H]1C	66.3*	0.1
Cc1ccc(C(=O)N(Cc2nnc(-c3ccc(Cl)cc3)o2)C2CC2)o1	59.2*	0.0
CN1C(=CC=C2C=C(I)C(=O)C(I)=C2)C(C)(C)c2ccccc21	163.2*	-0.2
Cc1ccccc1S(=O)(=O)NCC[C@H]1CC[C@@H](NC(=O)C2CC2)[C@H](CO)O1	-0.1	1.4
COc1ccccc1CCNC(=O)/C(=C/c1cccnc1)NC(=O)c1ccccc1	52.1*	0.0
N#CCSc1nc2ccccc2c(=O)n1CCCC(=O)NCc1ccco1	1.0	0.1
C[C@H](CO)N1C[C@H](C)[C@H](CN(C)Cc2ccc(C(F)(F)F)cc2)Oc2ccc(NS(=O)(=O)c3ccccc3)cc2CC1=O	5.6	0.3
COc1cc(C(=O)NC(C)c2ccccc2)ccc1OCC(=O)N1CCOCC1 (stereo not given)	-0.2	0.0
C[C@@H]1CN([C@H](C)CO)C(=O)c2cccc(NC(=O)C3CC3)c2O[C@@H]1CN(C)Cc1ccccc1	72.0*	0.4
C[C@@H]1CN([C@H](C)CO)C(=O)Cc2cc(NS(=O)(=O)c3ccc(Cl)cc3)ccc2O[C@H]1CN(C)C(=O)NC1CCCCC1	2.7	-0.7
O=C(c1cc(=O)[nH]c2ccccc12)N1CCN(c2ccc([N+](=O)[O-])cc2)CC1	33.4*	·
CCCCCNc1nc2sc3c(c2c(=O)n1-c1cccc(Cl)c1)CCN(C)C3	41.6*	0.0
C[C@H]1CN(C)C(=O)c2cc(N)ccc2O[C@H]1CN(C)C	·	0.1
C[C@@H]1CC=CC[C@H](c2ccc(F)cc2)NC(=O)[C@H](C)N(C)C(=O)c2ccccc2O1 (mixture of isomers)	·	-0.1
C[C@H](CO)N1C[C@H](C)[C@H](CN(C)Cc2ccccc2)Oc2c(NC(=O)C3CC3)cccc2C1=O	-20.0	-0.1
CCN1/C(=C/C(C)=C/c2sc3ccccc3[n+]2CC)Sc2ccccc21	155.3*	3.6
CN(CC(=O)Nc1ccc2c(c1)OCO2)CC(=O)Nc1ccc(F)c(F)c1F	·	0.0
Cc1ccc(NCC(=O)N2CCN(S(=O)(=O)c3ccccc3)CC2)cc1F	32.2*	0.3
COc1ccc(S(=O)(=O)N(C)C[C@H]2Oc3ccc(NC(=O)Nc4ccc(F)cc4)cc3C(=O)N([C@H](C)CO)C[C@@H]2C)cc1	-0.2	-1.0
CC(C)CC#Cc1ccc2c(c1)O[C@@H](CN(C)C(=O)Cc1ccccc1)[C@@H](C)CN([C@H](C)CO)S2(=O)=O	0.0	-0.8
COc1ccc(NC(=O)Nc2ccc3c(c2)C(=O)N([C@@H](C)CO)C[C@@H](C)[C@@H](CN(C)S(=O)(=O)c2ccc(F)cc2)O3)cc1	37.4*	0.0
CC(C)NC(=O)Nc1ccc2c(c1)CC(=O)N([C@@H](C)CO)C[C@@H](C)[C@H](CN(C)Cc1ccc(C(=O)O)cc1)O2	5.7	1.6
SMILES	E-sel inducer	Xi reactivation
CC(C)NC(=O)Nc1ccc2c(c1)C(=O)N(C)[C@@H]1CC[C@@H](CC(=O)NCC(F)(F)F)O[C@@H]1CO2	104.9*	0.0
COc1ccc(S(=O)(=O)N(C)C[C@H]2Oc3ccc(NC(=O)CCCN(C)C)cc3C(=O)N([C@@H](C)CO)C[C@@H]2C)cc1	52.0*	0.1
COCC(=O)N1C[C@H](C)[C@@H](OC)CN(C)C(=O)c2cc(NS(C)(=O)=O)ccc2OC[C@H]1C	·	-0.4
C[C@@H]1CN([C@@H](C)CO)C(=O)c2cc(NS(=O)(=O)c3cn(C)cn3)ccc2O[C@H]1CN(C)C(=O)Nc1ccc(F)cc1	86.5*	0.1
CC(C)NC(=O)N(C)C[C@@H]1Oc2ccc(NC(=O)CCCN(C)C)cc2C(=O)N([C@@H](C)CO)C[C@H]1C	241.6*	0.1
CC[n+]1ccccc1/C=C/c1ccc(N(C)C)cc1	·	0.3
CC(C)NC(=O)Nc1cccc2c1O[C@H](CN(C)Cc1ccc(C(F)(F)F)cc1)[C@@H](C)CN([C@@H](C)CO)C2=O	-17.3	-0.1
C[C@H](CO)N1C[C@H](C)[C@@H](CN(C)S(=O)(=O)c2cn(C)cn2)Oc2c(NC(=O)CCC(F)(F)F)cccc2C1=O	·	-0.6
COc1ccc(CNC(=O)CN(C(=O)c2csnn2)c2ccc3c(c2)OCCO3)cc1	-0.1	0.0
C[C@H]1CN([C@@H](C)CO)C(=O)c2cccc(NS(C)(=O)=O)c2O[C@H]1CN(C)Cc1ccc(Oc2ccccc2)cc1	·	-0.1
COc1ccc(N2CCN(C(=O)c3cc(=O)[nH]c4ccccc34)CC2)cc1	·	0.2
CC1(C)COC(c2cccc([N+](=O)[O-])c2)OC1	2.1	-0.2
CNC[C@H]1Oc2ccc(NC(C)=O)cc2CC(=O)N(C)C[C@H]1C	·	-0.1
COc1cccc(CN(C)C[C@H]2OCc3ccccc3-c3ccccc3C(=O)N([C@H](C)CO)C[C@H]2C)c1	·	0.9
C[C@H](CO)N1C[C@H](C)[C@H](CN(C)C(=O)NC2CCCCC2)Oc2ccc(NC(=O)CCCCCC(=O)Nc3ccccc3N)cc2C1=O	0.0	-0.4
COc1ccc(/C=N/NC(=O)c2cc[n+]([O-])cc2)cc1	42.1*	0.3
Cc1cc2cc(CNC(=O)CCC(=O)O)ccc2n1C	·	0.0
Cc1oc(-c2cccs2)nc1CS(=O)CC(=O)NCCCN1CC(C)CC(C)C1 (stereo not given)	·	0.0
COc1ccc2c3c(n(C)c2c1)[C@H](CO)N(CC1CC1)CC31CN(C(=O)Nc2ccccc2)C1	-0.3	0.2
CCOc1ccc(C(=O)NNC(=O)c2cc(C)oc2C)cc1	0.0	0.5
CC(C)NC(=O)N(C)C[C@H]1Oc2ccc(N(C)C)cc2CC(=O)N(C)C[C@H]1C	·	0.8
COc1ccc(S(=O)(=O)N(C)C[C@H]2Oc3ccc(NC(=O)CCCN(C)C)cc3C(=O)N([C@H](C)CO)C[C@@H]2C)cc1	6.5	0.0
C[C@H](CO)N1C[C@H](C)[C@@H](CN(C)Cc2ccc(Oc3ccccc3)cc2)Oc2ccc(NC(=O)Nc3ccc(C(F)(F)F)cc3)cc2C1=O	272.7*	0.1
OC[C@@H]1[C@@H](c2ccc(C#Cc3ccccc3)cc2)[C@@H]2CN(Cc3ccccn3)CCCCN12	·	0.0
C[C@H]1CN([C@@H](C)CO)C(=O)c2cccc(NC(=O)Nc3cccc4ccccc34)c2O[C@H]1CN(C)Cc1ccc(-c2ccccc2)cc1	89.7*	0.3
COc1ccc2c3c(n(C)c2c1)[C@@H](CO)N(C(=O)Nc1ccc(F)cc1)CC31CCN(C(=O)NC2CCCC2)CC1	0.1	0.5
CC(C)NC(=O)Nc1ccc2c(c1)CC(=O)N([C@@H](C)CO)C[C@@H](C)[C@@H](CN(C)Cc1ccc(C(=O)O)cc1)O2	20.7	0.1
CCCC(=O)Nc1ccc2c(c1)OC[C@@H](C)N(CC1CCCC1)C[C@@H](C)[C@@H](OC)CN(C)C2=O	0.0	0.0
C[C@@H]1CN([C@H](C)CO)C(=O)Cc2cc(NS(=O)(=O)c3ccccc3)ccc2O[C@@H]1CN(C)Cc1ccc(C(F)(F)F)cc1	46.6*	0.3
C[C@H](CO)N1C[C@H](C)[C@@H](CN(C)S(=O)(=O)c2cn(C)cn2)Oc2ccc(N(C)C)cc2C1=O	33.3*	0.3
